The results in this text go back to ChEMBL document CHEMBL1122635, “Synthesis and physicochemical and neurotoxicity studies of 1-(4-substituted-2,5-dihydroxyphenyl)-2-aminoethane analogues of 6-hydroxydopamine” (1984).

Assay [1] has as its system Rattus norvegicus. Description: Ability to inhibit norepinephrine uptake in rat atria was determined at 730uM/kg; b denotes 'Rats expired with in 30 min after injection'. Format: functional, organism-based. The gist of the method: (§1)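 Male Sprague-Dawley rats (120 ± 10 g) got the dose in 0.9% saline with 0.1% ascorbic acid, 0.2 mL i.v. via the left femoral vein under light halothane. Controls got vehicle. At 24 h, atria were cut into four 10-15 mg pieces and incubated 30 min at 37 °C under 95% O2/5% CO2 in Krebs-Ringer bicarbonate (pH 7.35) with 10^-7 M [3H]NE. A 10 min washout followed, then HClO4 extracts were counted. Inhibition = control minus treated, 12 determinations from 3 rats, mean ± SD.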

The subject of assay [2] is Rattus norvegicus. Description: Ability to inhibit norepinephrine uptake in rat atria was determined at 486uM/kg; b denotes 'Rats expired with in 30 min after injection'. Type of assay: functional, organism-based. Summed up:
as §1

Assay [3] deals with Rattus norvegicus. Description: Ability to inhibit norepinephrine uptake in rat atria was determined at 243 umol/kg. Format: functional. Summed up: as §1
For assay [4], the system named is Rattus norvegicus. Description: Ability to inhibit norepinephrine uptake in rat atria was determined at 365 umol/kg. Type of assay: functional. Summed up: as §1
In assay [5] the test system is Rattus norvegicus. The assay can be described thus: Ability to inhibit norepinephrine uptake in rat atria was determined at 122 umol/kg. Type of assay: functional. The gist of the method: as §1
Assay [6] has as its system Rattus norvegicus. Description: Ability to inhibit norepinephrine uptake in rat atria was determined at 73 uM/kg. Type of assay: functional. Summed up:
as §1

For assay [7], the system named is Rattus norvegicus. Description: Ability to inhibit norepinephrine uptake in rat atria was determined at 49 uM/kg. Type of assay: functional. Summed up: as §1
Assay [8] has as its system Rattus norvegicus. The assay can be described thus: Ability to inhibit norepinephrine uptake in rat atria was determined at122uM/kg; b denotes 'Rats expired with in 30 min after injection'. Type of assay: functional, organism-based. The gist of the method: as §1
Assay [9] concerns Rattus norvegicus. The assay can be described thus: Ability to inhibit norepinephrine uptake in rat atria was determined at 24 uM/kg. Type of assay: functional. Summed up: as §1
In assay [10] the test system is Rattus norvegicus. The assay can be described thus: Ability to inhibit norepinephrine uptake in rat atria was determined at 365uM/kg; b denotes 'Rats expired with in 30 min after injection'. Format: functional, organism-based. Summed up: as §1
In assay [11] the test system is Rattus norvegicus. The assay can be described thus: Ability to inhibit norepinephrine uptake in rat atria was determined at 97 umol/kg. Format: functional. Summed up: as §1
Assay [12] relates to Rattus norvegicus. The assay can be described thus: Ability to inhibit norepinephrine uptake in rat atria was determined at 243uM/kg; b denotes 'Rats expired with in 30 min after injection'. Type of assay: functional, organism-based. The gist of the method: as §1
For assay [13], the system named is Rattus norvegicus. Description: Ability to inhibit norepinephrine uptake in rat atria was determined at 486 umol/kg. Format: functional. The gist of the method: as §1

As a reminder, the inhibition in vivo is the relative decrease from the control value, in per cent. A low value points to little suppression. In general, Inhibition refers to the relative decrease from the control value, in per cent. Read a high Inhibition as a strong effect. For `Cc1cc(O)c(CCN)cc1O`, the inhibition entry with Rattus norvegicus [1] and in the assay on Rattus norvegicus [2] was “Rats expired within 30min after injection” in each case. In the assay with Rattus norvegicus [3], this molecule came in with an inhibition in vivo at 243 µmol/kg of 27%. Also, in the assay on Rattus norvegicus [4], the inhibition in vivo at 365 µmol/kg was determined as 24%. This molecule returned an inhibition in vivo at 122 µmol/kg in the assay with Rattus norvegicus [5] of 19%. In addition, in the assay with Rattus norvegicus [6], the Inhibition turned out to be 16%.
`NCCc1cc(O)c(N)cc1O`: the inhibition entry in the assay with Rattus norvegicus [1], in the assay on Rattus norvegicus [2], with Rattus norvegicus [8], in the assay with Rattus norvegicus [10] and in the assay with Rattus norvegicus [12] was “Rats expired within 30min after injection” throughout. Moreover, the Inhibition with Rattus norvegicus [7] came to 60%; in the assay with Rattus norvegicus [9], 20%; with Rattus norvegicus [6] it was 80%. Besides, the inhibition in vivo at 97 µmol/kg with Rattus norvegicus [11] amounted to 91%.
In the assay with Rattus norvegicus [13], `NCCc1cc(O)c(C(=O)O)cc1O` had an inhibition in vivo at 486 µmol/kg of 0%.
On the same count and under the same terms, to `NCCc1cc(O)c([N+](=O)[O-])cc1O` belongs 0%.
With `COc1cc(O)c(CCN)cc1O`, the inhibition entry in the assay on Rattus norvegicus [1] and with Rattus norvegicus [2] was “Rats expired within 30min after injection” throughout. The molecule also registered an inhibition in vivo at 365 µmol/kg in the assay on Rattus norvegicus [4] of 26%.
As for `NCCc1cc(O)c(Br)cc1O`, the inhibition in vivo at 243 µmol/kg in the assay on Rattus norvegicus [3] is 10%. This molecule also yielded an inhibition in vivo at 122 µmol/kg in the assay with Rattus norvegicus [5] of 0%.
Take `NCCc1cc(O)ccc1O`: in the assay with Rattus norvegicus [13], the inhibition in vivo at 486 µmol/kg was found to be 0%.
Same read-out and setting: to `N#Cc1cc(O)c(CCN)cc1O` belongs 0%; to `NCCc1cc(O)c(Cl)cc1O`, 0%.
In the assay on Rattus norvegicus [3], `NCCc1cc(O)c(O)cc1O` [OXIDOPAMINE] showed an inhibition in vivo at 243 µmol/kg of 85%. The Inhibition in the assay with Rattus norvegicus [7] came out at 68%; in the assay on Rattus norvegicus [9], 45%; in the assay on Rattus norvegicus [6] it was 74%. Also, in the assay on Rattus norvegicus [5], the inhibition in vivo at 122 µmol/kg is 79%. This molecule showed an inhibition in vivo at 97 µmol/kg in the assay with Rattus norvegicus [11] of 79%. Further, the inhibition in vivo at 486 µmol/kg in the assay on Rattus norvegicus [13] worked out at 87%.
